According to ChEMBL document CHEMBL1123985, “Oral absorption of cephalosporin antibiotics. 1. Synthesis, biological properties, and oral bioavailability of 7-(arylacetamido)-3-chloro cephalosporins in animals” (J Med Chem, 1988):
Converted amounts (≈) assume the structure as drawn.

How the values were obtained:
Streptococcus pneumoniae [1] = assay: Minimum inhibitory concentration against park strain of Streptococcus pneumoniae
Staphylococcus aureus [2] = assay: Minimum inhibitory concentration against V41 strain of Staphylococcus aureus; assay type: functional
Staphylococcus aureus [3] = assay: Minimum inhibitory concentration against X1.1 strain of Staphylococcus aureus; assay type: functional
Klebsiella aerogenes = assay: Minimum inhibitory concentration against EB17 strain of Enterobacter aerogenes; assay type: functional
[4] = Oral bioavailability in Rhesus monkey; assay type: ADME, organism-based, Macaca mulatta; details: in vivo
In short: (§1)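 Rhesus monkeys, adult males, six animals per compound, each given drug orally and iv; fasted overnight. Single 30 mg/kg solution doses, by nasogastric tube (in water) or saphenous vein (in isotonic lactated Ringer). Plasma sampled at intervals, frozen at -70 °C, antibacterial activity by microbiological assay. AUC in μg min/mL; oral bioavailability from oral vs iv AUC.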

Streptococcus pneumoniae [5] = assay: Minimum inhibitory concentration against Park strain of Streptococcus pneumoniae; assay type: functional
Klebsiella pneumoniae = assay: Minimum inhibitory concentration against X68 strain of Klebsiella pneumoniae; assay type: functional
Staphylococcus aureus [6] = assay: Minimum inhibitory concentration against S13E strain of Staphylococcus aureus; assay type: functional
Mus musculus [7] = assay: Efficacy against mouse infected ip with C203 strain of Streptococcus pyogenes, administered po to 19-21-g random sex ICR mice at 1 hr and 5 hr; assay type: functional
In short: (§2)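 ICR mice, random sex, 19-21 g, challenged ip with 50-500 LC50 from a frozen organism pool; compound given sc or po at 1 and 5 h after challenge, five 2-fold dose levels, eight mice per level; ED50 derived.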

[8] = system: Staphylococcus epidermidis; assay: Minimum inhibitory concentration against Epil strain of Staphylococcus epidermidis; assay type: functional
Mus musculus [9] = assay: Efficacy against mouse infected ip with C203 strain of Streptococcus pyogenes, administered sc to 19-21-g random sex ICR mice at 1 hr and 5 hr; assay type: functional
In short: as §2

[10] = system: Staphylococcus epidermidis; assay: Minimum inhibitory concentration against 222 strain of Staphylococcus epidermidis; assay type: functional
Staphylococcus aureus [11] = assay: Minimum inhibitory concentration against 3055 strain of Staphylococcus aureus
Haemophilus influenzae [12] = assay: (§3) Minimum inhibitory concentration against sens CL strain of Haemophilus influenzae; assay type: functional
[13] = Minimum inhibitory concentration against N9 strain of Shigella sonnei; assay type: functional
[14] = dose in urine (24-h urine excretion) in female mongrel dogs after, iv administration of single 15 mg/kg dose; assay type: ADME, organism-based, Canis lupus familiaris; set-up: dose 15 mg/kg, route intravenous; details: dog
In short: (§4)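 Female mongrel dogs (n=6), bladder catheter; urine collected at intervals after single 15 mg/kg iv or oral solution dose, frozen; antibiotic activity by disk-plate agar diffusion against E. coli MB 3804 with standards in pH 6.0 buffer; percent of dose recovered in urine.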

[15] = Area under plasma concentration vs time curve observed in Rhesus monkeys after, iv administration of single 30 mg/kg dose; assay type: ADME, organism-based, Macaca mulatta; set-up: dose 30 mg/kg, route intravenous; details: rhesus monkey
In short: as §1

Mus musculus [16] = assay: Efficacy against mouse infected ip with park strain of Streptococcus pneumoniae administered po to 19-21-g random sex ICR mice at 1 hr and 5 hr; assay type: functional
In short: as §2

Canis familiaris [17] = assay: Area under plasma concentration vs time curve observed in female mongrel dogs after, oral administration of single 15 mg/kg dose; assay type: ADME, organism-based, Canis lupus familiaris; set-up: dose 15 mg/kg, route oral; details: dog, in vivo
In short: (§5)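 Six female mongrel dogs (14-23 kg) fasted overnight, bladder catheterized; single 15 mg/kg solution doses by stomach tube (in water, total 500 mL) or cephalic vein (saline or pH 6.0 NaCl/phosphate/acetate buffer). Plasma sampled at intervals; activity by disk-plate agar diffusion against E. coli MB 3804, standards in dog serum or buffer. AUC μg min/mL, mean ± SEM; BA from iv vs po AUC and urinary recovery.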

Streptococcus pyogenes [18] = assay: Minimum inhibitory concentration against C203 strain of Streptococcus pyogenes
[19] = Oral bioavailability in mouse; assay type: ADME, organism-based; details: in vivo
In short: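 Male Cox mice given water and liquid diet overnight; 20 mg/kg in saline (2 mg/mL) sc or orally; urine from collection cages plus bladder contents over 2 h; activity by agar well assay with Bacillus subtilis ATCC 6633. Bioavailability from percent dose excreted in urine after oral vs parenteral dosing.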

[20] = dose in urine (24-h urine excretion) in female mongrel dogs after, oral administration of single 15 mg/kg dose; assay type: ADME, organism-based, Canis lupus familiaris; set-up: dose 15 mg/kg, route oral; details: dog
In short: as §4

Mus musculus [21] = assay: Efficacy against mouse infected ip with 3055 strain of Staphylococcus aureus, administered po to 19-21-g random sex ICR mice at 1 hr and 5 hr; assay type: functional
In short: as §2

Canis familiaris [22] = assay: Area under plasma concentration vs time curve observed in female mongrel dogs after, iv administration of single 15 mg/kg dose; assay type: ADME, organism-based, Canis lupus familiaris; set-up: dose 15 mg/kg, route intravenous; details: dog, in vivo
In short: as §5

Escherichia coli = assay: Minimum inhibitory concentration against EC14 strain Escherichia coli; assay type: functional
[23] = Area under plasma concentration vs time curve observed in Rhesus monkeys after oral administration of single 30 mg/kg dose; assay type: ADME, organism-based, Macaca mulatta; set-up: dose 30 mg/kg, route oral; details: rhesus monkey
In short: as §1

Mus musculus [24] = assay: Efficacy against mouse infected ip with 3055 strain of Staphylococcus aureus, administered sc to 19-21-g random sex ICR mice at 1 hr and 5 hr; assay type: functional
In short: as §2

Salmonella = assay: Minimum inhibitory concentration against X514 strain of Salmonella; assay type: functional
Streptococcus pyogenes [25] = assay: Minimum inhibitory concentration against Streptococcus pyogenes C203; assay type: functional
Haemophilus influenzae [26] = assay: (§6) Minimum inhibitory concentration against res 76 strain of Haemophilus influenzae; assay type: functional
[27] = Oral bioavailability in dog (female mongrel); assay type: ADME, organism-based, Canis lupus familiaris; details: in vivo
In short: as §5

Mus musculus [28] = assay: Efficacy against mouse infected ip with park strain of Streptococcus pneumoniae administered sc to 19-21-g random sex ICR mice at 1 hr and 5 hr; assay type: functional
In short: as §2

[29] = as §3; assay type: functional
[30] = Dose in urine (24-h urine excretion) in female mongrel dogs after oral administration of single 15 mg/kg dose; assay type: ADME, organism-based, Canis lupus familiaris; set-up: dose 15 mg/kg, route oral; details: dog
In short: as §4

Streptococcus pyogenes [31] = assay: Minimum inhibitory concentration against C203 strain of Streptococcus pyogenes; remark: listed apart in the source
[32] = Dose in urine (24-h urine excretion) in female mongrel dogs after iv administration of single 15 mg/kg dose; assay type: ADME, organism-based, Canis lupus familiaris; set-up: dose 15 mg/kg, route intravenous; details: dog
In short: as §4

[33] = as §6; assay type: functional
Streptococcus pneumoniae [34] = assay: Minimum inhibitory concentration against Park strain of Streptococcus pneumoniae

Row | Compound | MIC (Streptococcus pneumoniae [1]) | MIC (Staphylococcus aureus [2]) | MIC (Staphylococcus aureus [3]) | MIC (Klebsiella aerogenes) | bioavailability [4] | MIC (Klebsiella pneumoniae) | MIC (Staphylococcus aureus [6]) | MIC [8] | MIC [10] | MIC (Staphylococcus aureus [11]) | MIC [13] | AUC [15] | AUC (Canis familiaris [17]) | bioavailability [19] | AUC (Canis familiaris [22]) | MIC (Escherichia coli) | AUC [23] | MIC (Salmonella) | MIC (Streptococcus pyogenes [25]) | bioavailability [27] | further results
1 | O=C(Cc1csc2ccccc12)N[C@@H]1C(=O)N2C(C(=O)O)=C(Cl)CS[C@H]12 | 0.06 µg/mL (≈ 0.147 µM) | 8 µg/mL (≈ 19.6 µM) | 0.125 µg/mL (≈ 0.306 µM) | > 128 µg/mL | 1.3% | 128 µg/mL (≈ 313 µM) | 8 µg/mL (≈ 19.6 µM) | 1 µg/mL (≈ 2.45 µM) | 0.25 µg/mL (≈ 0.611 µM) | 0.25 µg/mL (≈ 0.611 µM) | 128 µg/mL (≈ 313 µM) | 86800 ng·h/mL | < 800 ng·h/mL | 47% | 29300 ng·h/mL | 64 µg/mL (≈ 157 µM) | 1170 ng·h/mL | 128 µg/mL (≈ 313 µM) | 0.06 µg/mL (≈ 0.147 µM) | < 3% | MIC (Streptococcus pneumoniae [5]): 0.125 µg/mL (≈ 0.306 µM); ED50 (Mus musculus [7]): 5.5 mg/kg; ED50 (Mus musculus [9]): 3.8 mg/kg; MIC (Haemophilus influenzae [12]): 1 µg/mL (≈ 2.45 µM); dose excreted [14]: 20%; ED50 (Mus musculus [16]): 36.2 mg/kg; MIC (Streptococcus pyogenes [18]): 0.06 µg/mL (≈ 0.147 µM); dose excreted [20]: 1.5%; ED50 (Mus musculus [21]): 1.51 mg/kg; ED50 (Mus musculus [24]): 0.62 mg/kg; MIC (Haemophilus influenzae [26]): 0.25 µg/mL (≈ 0.611 µM); ED50 (Mus musculus [28]): 14.8 mg/kg
2 | O=C(Cc1cccs1)N[C@@H]1C(=O)N2C(C(=O)O)=C(Cl)CS[C@H]12 | 0.25 µg/mL (≈ 0.697 µM) | 16 µg/mL (≈ 44.6 µM) | 0.5 µg/mL (≈ 1.39 µM) | 64 µg/mL (≈ 178 µM) | 13.1% | 2 µg/mL (≈ 5.57 µM) | 16 µg/mL (≈ 44.6 µM) | 2 µg/mL (≈ 5.57 µM) | 1 µg/mL (≈ 2.79 µM) | 0.5 µg/mL (≈ 1.39 µM) | 32 µg/mL (≈ 89.2 µM) | 43200 ng·h/mL | 15500 ng·h/mL | 44% | 75300 ng·h/mL | 4 µg/mL (≈ 11.1 µM) | 5670 ng·h/mL | 2 µg/mL (≈ 5.57 µM) | 0.125 µg/mL (≈ 0.348 µM) | 21% | MIC [29]: 1 µg/mL (≈ 2.79 µM); dose excreted [30]: 17%; MIC (Streptococcus pyogenes [31]): 0.125 µg/mL (≈ 0.348 µM); dose excreted [32]: 75%; MIC [33]: 1 µg/mL (≈ 2.79 µM); MIC (Streptococcus pneumoniae [34]): 0.125 µg/mL (≈ 0.348 µM)
